ChEMBL document CHEMBL3045743, “Synthesis and herbicidal activity of isoindoline-1,3-dione substituted benzoxazinone derivatives containing a carboxylic ester group” (J Agric Food Chem, 2009)

Legend:
Assay type in all cases: functional
Chenopodium album [1] = experiment: Pre-emergence herbicidal activity against Chenopodium album assessed as growth inhibition at 75 g.a.i./ha applied 24 hr after seeds were sown measured after 15 days; conditions: read-out: GI
Summary of the method: (§1)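 Weeds sown 5 mm deep in pots of greenhouse clay soil (pH 6.5, 37.5% clay, CEC 12.9 cmol/kg) and grown at 22-25 °C. Water-diluted formulation was applied pre-emergence 24 h after sowing. Untreated and DMF solvent controls were included. Growth inhibition was visually rated in % against untreated controls after 15 days, as the mean of triplicates.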

Amaranthus [2] = experiment: Pre-emergence herbicidal activity against Amaranthus ascendens assessed as growth inhibition at 75 g.a.i./ha applied 24 hr after seeds were sown measured after 15 days; conditions: read-out: GI; summary of the method: as §1
Abutilon theophrasti [3] = experiment: Pre-emergence herbicidal activity against Abutilon theophrasti (velvetleaf) assessed as growth inhibition at 75 g.a.i./ha applied 24 hr after seeds were sown measured after 15 days; conditions: read-out: GI; summary of the method: as §1
Echinochloa crus-galli [4] = experiment: Pre-emergence herbicidal activity against Echinochloa crus-galli (barnyard grass) assessed as growth inhibition at 75 g.a.i./ha applied 24 hr after seeds were sown measured after 15 days; conditions: read-out: GI; summary of the method: as §1
Digitaria sanguinalis [5] = experiment: Pre-emergence herbicidal activity against Digitaria sanguinalis (hairy crabgrass) assessed as growth inhibition at 75 g.a.i./ha applied 24 hr after seeds were sown measured after 15 days; conditions: read-out: GI; summary of the method: as §1
Abutilon theophrasti [6] = experiment: Post-emergence herbicidal activity against Abutilon theophrasti (velvetleaf) assessed as growth inhibition at 75 g.a.i./ha applied at two-leaf stage measured after 15 days; conditions: 360 h, read-out: GI
Summary of the method: (§2)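 Pot-grown weeds sown 5 mm deep in greenhouse clay soil (pH 6.5, 1.7% organic matter, CEC 12.9 cmol/kg) at 22-25 °C. Stock diluted with water and sprayed post-emergence: dicots at 2-leaf stage, monocots at 1-leaf stage. Untreated and DMF solvent controls were included. % growth inhibition was scored visually versus untreated controls after 15 days. Triplicates averaged.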

Digitaria sanguinalis [7] = experiment: Post-emergence herbicidal activity against Digitaria sanguinalis (hairy crabgrass) assessed as growth inhibition at 75 g.a.i./ha applied at one-leaf stage measured after 15 days; conditions: 360 h, read-out: GI; summary of the method: as §2
Setaria viridis [8] = experiment: Pre-emergence herbicidal activity against Setaria viridis (green foxtail) assessed as growth inhibition at 75 g.a.i./ha applied 24 hr after seeds were sown measured after 15 days; conditions: read-out: GI
Summary of the method: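 Preliminary pre-emergence screen at a single rate of 75 g a.i./ha. Stock diluted with water and sprayed on greenhouse pots 24 h after seeds were sown 5 mm deep in clay soil (pH 6.5, 1.7% organic matter); grown at 22-25 °C. Untreated and DMF solvent controls included; triplicate. Visual % growth inhibition vs untreated after 15 days, averaged and banded (>80% top band).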

Echinochloa crus-galli [9] = experiment: Post-emergence herbicidal activity against Echinochloa crus-galli (barnyard grass) assessed as growth inhibition at 75 g.a.i./ha applied at one-leaf stage measured after 15 days; conditions: 360 h, read-out: GI; summary of the method: as §2
Setaria viridis [10] = experiment: Post-emergence herbicidal activity against Setaria viridis (green foxtail) assessed as growth inhibition at 75 g.a.i./ha applied at one-leaf stage measured after 15 days; conditions: 360 h, read-out: GI; summary of the method: as §2
Amaranthus [11] = experiment: Post-emergence herbicidal activity against Amaranthus ascendens assessed as growth inhibition at 75 g.a.i./ha applied at two-leaf stage measured after 15 days; conditions: 360 h, read-out: GI; summary of the method: as §2
Chenopodium album [12] = experiment: Post-emergence herbicidal activity against Chenopodium album assessed as growth inhibition at 75 g.a.i./ha applied at two-leaf stage measured after 15 days; conditions: 360 h, read-out: GI; summary of the method: as §2

| SMILES | inhibition of growth at 75 g/ha (Chenopodium album [1]) [%] | inhibition of growth at 75 g/ha (Amaranthus [2]) [%] | inhibition of growth at 75 g/ha (Abutilon theophrasti [3]) [%] | inhibition of growth at 75 g/ha (Echinochloa crus-galli [4]) [%] | inhibition of growth at 75 g/ha (Digitaria sanguinalis [5]) [%] | inhibition of growth at 75 g/ha (Abutilon theophrasti [6]) [%] | inhibition of growth at 75 g/ha (Digitaria sanguinalis [7]) [%] | inhibition of growth at 75 g/ha (Setaria viridis [8]) [%] | inhibition of growth at 75 g/ha (Echinochloa crus-galli [9]) [%] | inhibition of growth at 75 g/ha (Setaria viridis [10]) [%] | inhibition of growth at 75 g/ha (Amaranthus [11]) [%] | inhibition of growth at 75 g/ha (Chenopodium album [12]) [%] |
| --- | --- | --- | --- | --- | --- | --- | --- | --- | --- | --- | --- | --- |
| CCOC(=O)CN1C(=O)COc2cc(F)c(N3C(=O)c4ccc(C)cc4C3=O)cc21 | < 50 | < 50 | < 50 | < 50 | < 50 | 50 | < 50 | < 50 | < 50 | < 50 | 50 | 50 |
| COC(=O)C(C)N1C(=O)COc2cc(F)c(N3C(=O)c4ccccc4C3=O)cc21 (stereo unspecified) | < 50 | < 50 | < 50 | < 50 | < 50 | > 80 | 50 | < 50 | 50 | 50 | > 80 | > 80 |
| CCOC(=O)CN1C(=O)COc2cc(N3C(=O)c4cc(Cl)c(Cl)cc4C3=O)c(F)cc21 | < 50 | < 50 | < 50 | < 50 | < 50 | < 50 | < 50 | < 50 | < 50 | < 50 | < 50 | < 50 |
| COC(=O)CN1C(=O)C(C)Oc2cc(F)c(N3C(=O)C4=C(CCCC4)C3=O)cc21 (stereo unspecified) | > 80 | > 80 | > 80 | < 50 | < 50 | > 80 | 50 | < 50 | < 50 | 50 | > 80 | > 80 |
| CCOC(=O)CN1C(=O)COc2cc(F)c(N3C(=O)C4=C(CCCC4)C3=O)cc21 | > 80 | > 80 | > 80 | < 50 | < 50 | > 80 | < 50 | < 50 | < 50 | < 50 | > 80 | > 80 |
| COC(=O)CN1C(=O)COc2cc(F)c(N3C(=O)C4=C(CCCC4)C3=O)cc21 | 50 | 50 | 50 | < 50 | < 50 | > 80 | 50 | < 50 | 50 | 50 | > 80 | > 80 |
| CCOC(=O)C(C)N1C(=O)COc2cc(F)c(N3C(=O)C4=C(CCCC4)C3=O)cc21 (stereo unspecified) | > 80 | > 80 | > 80 | < 50 | 50 | > 80 | > 80 | 50 | > 80 | > 80 | > 80 | > 80 |
| CCOC(=O)C(C)N1C(=O)COc2cc(F)c(N3C(=O)c4ccc([N+](=O)[O-])cc4C3=O)cc21 (stereo unspecified) | 50 | < 50 | < 50 | < 50 | < 50 | < 50 | < 50 | < 50 | < 50 | < 50 | < 50 | < 50 |
